Assay results from ChEMBL document CHEMBL5316295, “Systematic Design of Adenosine Analogs as Inhibitors of a Clostridioides difficile-Specific DNA Adenine Methyltransferase Required for Normal Sporulation and Persistence” (J Med Chem, 2023).
The source made the active and inactive calls.

How the values were obtained:
[1] = target: Histone-lysine N-methyltransferase, H3 lysine-79 specific (Homo sapiens) (UniProt Q8TEK3); experiment: Inhibition of human DOT1L using oligonucleosome as substrate and 3H-SAM as cosubstrate at 10 uM pretreated with compound for 20 mins in presence of oligonucleosome followed by cosubstrate addition and measured after 1 hr; conditions: time 80.0 min
Chain of Histone-lysine N-methyltransferase, H3 lysine-79 specific (Homo sapiens) (Q8TEK3 whole entry, looked up): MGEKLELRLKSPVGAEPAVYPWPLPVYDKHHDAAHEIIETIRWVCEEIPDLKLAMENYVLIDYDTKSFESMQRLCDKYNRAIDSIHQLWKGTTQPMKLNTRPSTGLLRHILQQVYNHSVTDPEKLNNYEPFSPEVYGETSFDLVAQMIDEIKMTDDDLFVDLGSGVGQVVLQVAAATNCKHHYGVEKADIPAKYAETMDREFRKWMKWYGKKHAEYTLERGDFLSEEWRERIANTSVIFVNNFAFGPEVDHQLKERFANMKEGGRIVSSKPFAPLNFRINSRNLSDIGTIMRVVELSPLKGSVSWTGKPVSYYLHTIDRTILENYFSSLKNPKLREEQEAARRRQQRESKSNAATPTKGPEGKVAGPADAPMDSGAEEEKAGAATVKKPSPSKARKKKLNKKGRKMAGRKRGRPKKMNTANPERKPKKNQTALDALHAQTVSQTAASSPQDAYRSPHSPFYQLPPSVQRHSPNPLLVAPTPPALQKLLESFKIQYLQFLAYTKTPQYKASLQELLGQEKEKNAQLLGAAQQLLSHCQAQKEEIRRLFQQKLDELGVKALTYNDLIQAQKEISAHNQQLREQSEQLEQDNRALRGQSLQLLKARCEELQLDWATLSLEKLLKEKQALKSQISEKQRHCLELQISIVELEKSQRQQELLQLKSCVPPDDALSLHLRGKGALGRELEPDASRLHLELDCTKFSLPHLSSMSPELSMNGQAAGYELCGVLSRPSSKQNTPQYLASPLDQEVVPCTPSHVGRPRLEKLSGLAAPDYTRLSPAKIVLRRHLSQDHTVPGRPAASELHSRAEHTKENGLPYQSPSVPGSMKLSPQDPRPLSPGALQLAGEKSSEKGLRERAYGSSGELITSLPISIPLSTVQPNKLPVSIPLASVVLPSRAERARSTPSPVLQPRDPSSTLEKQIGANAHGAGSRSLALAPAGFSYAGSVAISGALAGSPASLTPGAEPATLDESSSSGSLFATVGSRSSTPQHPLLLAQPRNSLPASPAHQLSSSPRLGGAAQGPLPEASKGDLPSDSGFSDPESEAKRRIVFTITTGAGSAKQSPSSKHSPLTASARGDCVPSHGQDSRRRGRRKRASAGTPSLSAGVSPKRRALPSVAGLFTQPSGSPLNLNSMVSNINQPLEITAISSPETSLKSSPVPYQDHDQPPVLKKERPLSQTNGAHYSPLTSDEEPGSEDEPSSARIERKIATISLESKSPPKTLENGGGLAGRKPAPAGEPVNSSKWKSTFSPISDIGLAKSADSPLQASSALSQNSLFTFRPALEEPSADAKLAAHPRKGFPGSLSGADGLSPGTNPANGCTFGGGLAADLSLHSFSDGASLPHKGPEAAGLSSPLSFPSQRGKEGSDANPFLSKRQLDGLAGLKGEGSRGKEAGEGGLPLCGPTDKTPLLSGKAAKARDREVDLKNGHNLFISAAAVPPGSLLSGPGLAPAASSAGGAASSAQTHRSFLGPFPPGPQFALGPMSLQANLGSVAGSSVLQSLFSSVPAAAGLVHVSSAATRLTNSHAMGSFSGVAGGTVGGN
Method in brief: (§1)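 Enzymes (DOT1L 1 nM; EZH2, G9a, PRMT1 5 nM) mixed with substrate (0.05 mg/mL oligonucleosomes for DOT1L; 0.05 mg/mL core histone for EZH2; 5 μM H3 1–21 peptide for G9a; 5 μM H4 for PRMT1). Compound (10 μM) added for 20 min at room temperature, then 1 μM ³H-SAM for 1 h at 30 °C; filter-paper read-out. Triplicates, mean ± SD.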

[2] = target: METTL3/METTL14 (Homo sapiens) (UniProt Q86U44+Q9HCE5); experiment: Inhibition of human METTL3/METTL14 using 5'-AAC AGA AUG GGA CUG UUC-3' as substrate and SAM as cosubstrate at 10 uM incubated for 15 mins; type: protein-complex assay
Method in brief: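 Under CamA conditions (100 mM NaCl) the assay ran 15 min with 10 μM inhibitor. An alternative condition used 0.1 μM enzyme, 10 μM ssRNA, 20 μM SAM in 50 mM HEPES pH 7.5, 5 mM NaCl, 1 mM DTT, 0.25% DMSO for 10 min.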

[3] = target: T1, RNA N(6)-adenosine-methyltransferase METTL16 (Homo sapiens) (UniProt Q86W50); experiment: Inhibition of human METTL16 using 5'-GGUUGGCGUAGGCUACAGAGAAGCCAACC-3' as substrate and SAM as cosubstrate at 10 uM incubated for 15 mins
T1 sequence (whole entry): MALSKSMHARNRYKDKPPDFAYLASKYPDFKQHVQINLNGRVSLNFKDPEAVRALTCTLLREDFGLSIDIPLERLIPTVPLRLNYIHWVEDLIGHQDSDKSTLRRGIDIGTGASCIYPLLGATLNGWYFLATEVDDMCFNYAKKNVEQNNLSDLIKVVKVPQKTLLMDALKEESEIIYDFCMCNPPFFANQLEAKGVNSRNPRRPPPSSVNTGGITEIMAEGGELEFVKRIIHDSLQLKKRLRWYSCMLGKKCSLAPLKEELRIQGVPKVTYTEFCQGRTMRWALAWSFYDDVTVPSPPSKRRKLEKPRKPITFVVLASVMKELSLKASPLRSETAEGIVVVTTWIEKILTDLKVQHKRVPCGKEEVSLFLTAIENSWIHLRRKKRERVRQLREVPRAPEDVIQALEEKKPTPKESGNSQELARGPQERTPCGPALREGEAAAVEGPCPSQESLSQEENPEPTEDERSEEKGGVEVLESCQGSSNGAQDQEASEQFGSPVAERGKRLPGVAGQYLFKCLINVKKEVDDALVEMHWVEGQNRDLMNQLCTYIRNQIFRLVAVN
Method in brief: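 Under CamA buffer conditions (30 μM SAM) the assay ran 15 min with ssRNA hairpin substrate and 10 μM inhibitor. A separate condition used 0.4 μM enzyme, 5 μM RNA, 160 μM SAM in 20 mM Tris–HCl pH 8.0, 400 mM NaCl, 1 mM DTT, 0.25% DMSO for 30 min.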

[4] = target: Protein arginine N-methyltransferase 1 (Homo sapiens) (UniProt Q99873); experiment: Inhibition of PRMT1 (unknown origin) using histone H4 as substrate and 3H-SAM as cosubstrate at 10 uM pretreated with compound for 20 mins in presence of histone H4 followed by cosubstrate addition and measured after 1 hr; conditions: time 80.0 min; method in brief: as §1
Chain of Protein arginine N-methyltransferase 1 (Homo sapiens) (Q99873 whole entry, looked up, the tested form may be a part): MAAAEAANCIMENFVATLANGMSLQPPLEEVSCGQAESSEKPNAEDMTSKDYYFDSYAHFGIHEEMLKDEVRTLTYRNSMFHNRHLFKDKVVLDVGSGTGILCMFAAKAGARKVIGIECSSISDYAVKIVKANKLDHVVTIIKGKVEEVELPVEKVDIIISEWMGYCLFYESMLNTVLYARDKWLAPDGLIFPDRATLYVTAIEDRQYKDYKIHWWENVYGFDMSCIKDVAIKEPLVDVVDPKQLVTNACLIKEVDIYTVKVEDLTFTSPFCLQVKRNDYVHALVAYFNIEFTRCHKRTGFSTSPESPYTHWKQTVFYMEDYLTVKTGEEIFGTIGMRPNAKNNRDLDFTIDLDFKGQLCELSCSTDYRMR

[5] = target: DNA (cytosine-5)-methyltransferase 1 (Homo sapiens) (UniProt P26358); experiment: Inhibition of human DNMT1 (351 to 1600 residues) using 5'-CCT GCG GAG GCT MGT CAT GA-3' and 3'-GGACGCCTCCGAGCAGTACT-5' as substrate and SAM as cosubstrate at 10 uM incubated for 1 hr
Chain of DNA (cytosine-5)-methyltransferase 1 (Homo sapiens) (P26358 whole entry, the tested form may be a part): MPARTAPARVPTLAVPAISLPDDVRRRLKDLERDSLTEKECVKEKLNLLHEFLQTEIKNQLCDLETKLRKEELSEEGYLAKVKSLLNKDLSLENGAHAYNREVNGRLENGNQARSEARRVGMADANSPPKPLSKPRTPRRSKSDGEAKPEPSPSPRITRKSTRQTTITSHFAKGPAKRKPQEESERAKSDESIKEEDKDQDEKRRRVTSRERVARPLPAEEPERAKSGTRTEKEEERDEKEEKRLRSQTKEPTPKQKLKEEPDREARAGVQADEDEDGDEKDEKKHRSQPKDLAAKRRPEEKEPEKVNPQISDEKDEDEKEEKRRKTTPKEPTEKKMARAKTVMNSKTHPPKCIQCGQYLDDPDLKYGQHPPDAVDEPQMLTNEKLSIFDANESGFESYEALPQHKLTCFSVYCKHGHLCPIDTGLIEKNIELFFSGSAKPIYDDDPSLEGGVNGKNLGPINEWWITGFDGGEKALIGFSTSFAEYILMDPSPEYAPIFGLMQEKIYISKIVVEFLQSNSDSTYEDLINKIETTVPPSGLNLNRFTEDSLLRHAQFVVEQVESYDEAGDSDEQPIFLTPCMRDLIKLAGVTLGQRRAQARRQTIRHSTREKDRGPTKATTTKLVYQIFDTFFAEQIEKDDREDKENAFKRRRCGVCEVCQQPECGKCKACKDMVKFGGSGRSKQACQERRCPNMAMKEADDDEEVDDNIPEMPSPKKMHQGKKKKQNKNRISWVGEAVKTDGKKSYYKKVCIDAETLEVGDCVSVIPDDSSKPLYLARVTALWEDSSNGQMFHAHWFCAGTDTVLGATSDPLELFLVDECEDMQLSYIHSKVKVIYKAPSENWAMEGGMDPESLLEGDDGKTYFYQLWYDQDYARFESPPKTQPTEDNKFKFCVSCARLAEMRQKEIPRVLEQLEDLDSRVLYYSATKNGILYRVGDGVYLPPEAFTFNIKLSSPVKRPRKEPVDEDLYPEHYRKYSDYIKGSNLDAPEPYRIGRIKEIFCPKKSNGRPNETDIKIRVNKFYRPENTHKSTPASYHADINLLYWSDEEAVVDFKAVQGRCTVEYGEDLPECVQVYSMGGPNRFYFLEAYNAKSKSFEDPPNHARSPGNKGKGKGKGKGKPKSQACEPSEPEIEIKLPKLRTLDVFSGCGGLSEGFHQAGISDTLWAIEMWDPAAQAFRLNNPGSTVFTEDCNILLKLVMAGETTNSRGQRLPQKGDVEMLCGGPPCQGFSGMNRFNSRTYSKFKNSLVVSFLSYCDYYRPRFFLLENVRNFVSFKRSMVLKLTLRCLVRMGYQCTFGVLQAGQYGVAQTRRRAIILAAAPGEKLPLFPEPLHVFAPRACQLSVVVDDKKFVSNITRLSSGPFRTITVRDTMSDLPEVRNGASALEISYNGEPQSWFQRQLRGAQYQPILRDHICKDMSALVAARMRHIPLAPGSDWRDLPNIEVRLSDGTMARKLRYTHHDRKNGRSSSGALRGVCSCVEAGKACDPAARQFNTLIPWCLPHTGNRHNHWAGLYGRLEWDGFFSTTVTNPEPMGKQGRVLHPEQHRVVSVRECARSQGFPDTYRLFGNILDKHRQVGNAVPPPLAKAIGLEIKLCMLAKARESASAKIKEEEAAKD
Method in brief: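 DNMT1 (0.1 μM) with 1 μM hemimethylated dsDNA, 5.5 μM SAM and 10 μM inhibitor in 50 mM Tris pH 7.5, 1 mM EDTA, run 1 h at 37 °C.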

Measured: inhibition

CC(C)(C)OC(=O)N1CCC(CCNc2ncnc3c2ncn3[C@@H]2O[C@H](CO)[C@@H](O)[C@H]2O)CC1
inactive: [1] | [2] | [3] | [4] | [5]

OC[C@H]1O[C@@H](n2cnc3c(NCCCc4ccc(O)cc4)ncnc32)[C@H](O)[C@@H]1O
inactive: [1] | [2] | [3] | [4] | [5]

CC(C)(C)OC(=O)N1CCC(CCCNc2ncnc3c2ncn3[C@@H]2O[C@H](CO)[C@@H](O)[C@H]2O)CC1
inactive: [1] | [2] | [3] | [4] | [5]
